Experimental data: ChEMBL document CHEMBL5154895, “Mechanistic Studies and In Vivo Efficacy of an Oxadiazole-Containing Antibiotic” (J Med Chem, 2022)
Values after ≈ are worked out from the molar mass of the structure shown. Active and inactive are the calls of the source. No cut-off for these calls is given here.

Legend:
[1] = Toxicity in Balb/c mouse infected with methicillin-resistant Staphylococcus aureus USA300 assessed as chronic inflammatory response administered topically twice daily 2 days post infection and measured after 5 days post compound treatment by H and E staining based histopathological analysis; details: in vivo, topical_or_ocular, 120 h, time 5 day
Outline: (§1)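 MRSA USA300-infected punch wounds in mice, n=5. Topical 2% agent or petroleum jelly vehicle twice daily from day 2 for 5 days. The left wound was formalin-fixed, cut into 4-μm sections and H&E-stained. Whole slides were scanned and assessed by a board-certified veterinary pathologist for necrosis, inflammation, haemorrhage and related features.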

Staphylococcus aureus [2] = assay: Downregulation of 50S rRNA methyltransferase protein expression in Staphylococcus aureus measured after 2 hrs by LC-MS/MS analysis; type: functional
Outline: (§2)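 S. aureus ATCC 25923 at OD600 0.6 was treated with compound or DMSO for 2 h at 37 °C, normalised to OD600 1.1, and washed in PBS. Cells were pressure-lysed in 100 mM ammonium bicarbonate, then acetone-precipitated, reduced with DTT, alkylated with iodoacetamide, and digested with trypsin/Lys-C. Peptides were desalted and run on LC-MS/MS. Label-free quantitation used proteins present in all 3 samples, filtered at p<0.05 against DMSO.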

Mus musculus [3] = assay: Acceleration of wound healing in methicillin-resistant Staphylococcus aureus USA300 infected Balb/c mouse model assessed as reduction in TNF-alpha level in skin wounds administered topically twice daily 2 days post infection and measured after 5 days post compound treatment; type: functional, organism-based; details: time 5.0 day
Outline: (§3)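 Mice had two 6-mm dorsal excisional wounds, each infected with 20 μL of 4.2×10^9 CFU/mL MRSA USA300 and covered with Tegaderm. Treatment began 2 days after infection (n=5 per group): 2% compound in petroleum jelly applied topically twice daily for 5 days. Right-wound homogenates in PBS were centrifuged, supernatants pooled per group, and protein normalised by BCA. Cytokines were measured by mouse cytokine array (pg/mL).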

Mus musculus [4] = assay: Acceleration of wound healing in methicillin-resistant Staphylococcus aureus USA300 infected Balb/c mouse model assessed as reduction in MCP-1 protein level in skin wounds administered topically twice daily 2 days post infection and measured after 5 days post compound treatment; type: functional, organism-based; details: time 5.0 day; outline: as §3
Staphylococcus aureus [5] = assay: Downregulation of Als protein expression in Staphylococcus aureus assessed as log2 of fold change in protein level measured after 2 hrs by LC-MS/MS analysis relative to control; type: functional; outline: as §2
Staphylococcus aureus [6] = assay: Upregulation of GpmA protein expression in Staphylococcus aureus assessed as log2 of fold change in protein level measured after 2 hrs by LC-MS/MS analysis relative to control; type: functional
Outline: (§4)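 S. aureus ATCC 25923 at OD600 0.6 exposed to compound or DMSO control for 2 h at 37°C, normalized to OD600 1.1 and PBS-washed. Cells were pressure-cycling lysed in 100 mM ammonium bicarbonate, and 50 μg protein was acetone-precipitated, reduced and alkylated, then Trypsin/Lys-C digested and C18-desalted. About 1 μg peptides went to LC-MS/MS. Label-free quantitation kept proteins present in all 3 samples, filtered at p <0.05.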

Staphylococcus aureus [7] = assay: Upregulation of MecA protein expression in Staphylococcus aureus assessed as log2 of fold change in protein level measured after 2 hrs by LC-MS/MS analysis relative to control; type: functional; outline: as §4
Staphylococcus aureus [8] = assay: Downregulation of hydrolase protein expression in Staphylococcus aureus measured after 2 hrs by LC-MS/MS analysis; type: functional; outline: as §2
Staphylococcus aureus [9] = assay: Antibacterial activity against vancomycin-resistant Staphylococcus aureus 12 assessed as inhibition of bacterial growth incubated for 18 to 20 hrs by broth microdilution method; type: functional; details: time 18-20 hrs
Outline: (§5)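 Broth microdilution per CLSI. Inoculum was set to 0.5 McFarland and diluted in CAMHB to about 5×10^5 CFU/mL. Serial dilutions of agent were incubated aerobically at 37 °C for 18–20 h. MIC was read visually as the lowest concentration with complete growth inhibition.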

Staphylococcus aureus [10] = assay: Downregulation of site-specific integrase protein expression in Staphylococcus aureus measured after 2 hrs by LC-MS/MS analysis; type: functional; outline: as §4
Staphylococcus aureus [11] = assay: Downregulation of Nuc protein expression in Staphylococcus aureus assessed as log2 of fold change in protein level measured after 2 hrs by LC-MS/MS analysis relative to control; type: functional; outline: as §2
Enterococcus faecium = assay: Antibacterial activity against vancomycin-resistant Enterococcus faecium ATCC 700221 assessed as inhibition of bacterial growth incubated for 18 to 20 hrs by broth microdilution method; type: functional; details: time 18-20 hrs
Outline: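 Broth microdilution per CLSI. Enterococci were diluted to about 5×10^5 CFU/mL in TSB and incubated aerobically with serial dilutions of agent at 37 °C for 18–20 h. MIC was read visually as the lowest concentration with no visible growth.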

Staphylococcus aureus [12] = assay: Antibacterial activity against methicillin-sensitive Staphylococcus aureus NRS 107 assessed as inhibition of bacterial growth incubated for 18 to 20 hrs by broth microdilution method; type: functional; details: time 18-20 hrs; outline: as §5
Staphylococcus aureus [13] = assay: Downregulation of IlvA protein expression in Staphylococcus aureus assessed as log2 of fold change in protein level measured after 2 hrs by LC-MS/MS analysis relative to control; type: functional; outline: as §2
Staphylococcus aureus [14] = assay: Downregulation of carboxylesterase protein expression in Staphylococcus aureus measured after 2 hrs by LC-MS/MS analysis; type: functional; outline: as §2
Staphylococcus aureus [15] = assay: Upregulation of siderophore biosynthesis protein SbnC expression in Staphylococcus aureus measured after 2 hrs by LC-MS/MS analysis; type: functional; outline: as §4
[16] = Toxicity in Balb/c mouse infected with methicillin-resistant Staphylococcus aureus USA300 assessed as necrosis administered topically twice daily 2 days post infection and measured after 5 days post compound treatment by H and E staining based histopathological analysis; details: in vivo, topical_or_ocular, 120 h, time 5 day; outline: as §1
Staphylococcus aureus [17] = assay: Downregulation of SarR protein expression in Staphylococcus aureus assessed as log2 of fold change in protein level measured after 2 hrs by LC-MS/MS analysis relative to control; type: functional; outline: as §2
Staphylococcus aureus [18] = assay: Antibacterial activity against methicillin-resistant Staphylococcus aureus NRS119 assessed as inhibition of bacterial growth incubated for 18 to 20 hrs by broth microdilution method; type: functional; details: time 18-20 hrs; outline: as §5
Staphylococcus aureus [19] = assay: Downregulation of uroporphyrinogen-III C-methyltransferase protein expression in Staphylococcus aureus measured after 2 hrs by LC-MS/MS analysis; type: functional; outline: as §4
Staphylococcus aureus [20] = assay: Downregulation of LukD protein expression in Staphylococcus aureus assessed as log2 of fold change in protein level measured after 2 hrs by LC-MS/MS analysis relative to control; type: functional; outline: as §2
Mus musculus [21] = assay: Acceleration of wound healing in methicillin-resistant Staphylococcus aureus USA300 infected in Balb/c mouse model assessed as reduction in pro-inflammatory cytokines level in skin wounds administered topically twice daily 2 days post infection and measured after 5 days post compound treatment; type: functional, organism-based; details: time 5.0 day; outline: as §3
Streptococcus pyogenes = assay: Antibacterial activity against Streptococcus pyogenes MGAS 9882 assessed as inhibition of bacterial growth incubated for 18 to 20 hrs by broth microdilution method; type: functional; details: time 18-20 hrs
Outline: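 Broth microdilution with a 0.5 McFarland inoculum diluted in tryptic soy broth to about 5 × 10^5 CFU/mL. Serial compound dilutions incubated aerobically at 37° C for 18–20 hours. MIC read visually as the lowest concentration with no growth.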

Staphylococcus aureus [22] = assay: Upregulation of siderophore biosynthesis protein SbnA expression in Staphylococcus aureus measured after 2 hrs by LC-MS/MS analysis; type: functional; outline: as §4
Staphylococcus aureus [23] = assay: Upregulation of thiol reductase thioredoxin expression in Staphylococcus aureus measured after 2 hrs by LC-MS/MS analysis; type: functional; outline: as §4
Staphylococcus aureus [24] = assay: Upregulation of Bsh protein expression in Staphylococcus aureus assessed as log2 of fold change in protein level measured after 2 hrs by LC-MS/MS analysis relative to control; type: functional; outline: as §4

## CC1CC(C)CN(S(=O)(=O)c2ccc(C(=O)Nc3nnc(-c4ccc(C(F)(F)F)cc4)o3)cc2)C1 (stereo unspecified)
[1]
  Activity: Toxic
Staphylococcus aureus [2]
  Activity: Active
Mus musculus [3]
  Activity: Active
Mus musculus [4]
  Activity: Active
Staphylococcus aureus [5]
  log2FC: -2.7
Staphylococcus aureus [6]
  log2FC: 2.2
Staphylococcus aureus [7]
  log2FC: 2
Staphylococcus aureus [8]
  Activity: Active
Staphylococcus aureus [9]
  MIC: 0.25 µg/mL (≈ 0.492 µM)
Staphylococcus aureus [10]
  Activity: Active
Staphylococcus aureus [11]
  log2FC: -5.1
Enterococcus faecium
  MIC: 0.25 µg/mL (≈ 0.492 µM)
Staphylococcus aureus [12]
  MIC: 0.25 µg/mL (≈ 0.492 µM)
Staphylococcus aureus [13]
  log2FC: -2
Staphylococcus aureus [14]
  Activity: Active
Staphylococcus aureus [15]
  Activity: Active
[16]
  Activity: Toxic
Staphylococcus aureus [17]
  log2FC: -2
Staphylococcus aureus [18]
  MIC: 0.25 µg/mL (≈ 0.492 µM)
Staphylococcus aureus [19]
  Activity: Active
Staphylococcus aureus [20]
  log2FC: -2
Mus musculus [21]
  Activity: Active
Streptococcus pyogenes
  MIC: 0.06 µg/mL (≈ 0.118 µM)
Staphylococcus aureus [22]
  Activity: Active
Staphylococcus aureus [23]
  Activity: Active
Staphylococcus aureus [24]
  log2FC: 3.6
